# pIC50: −log10 of the molar value.
# Experiments:
# HepG2 [1] = experiment: Concentration required to inhibit cholesterol synthesis in Hep G2 cells; type: functional, cell-based; details: Homo sapiens
# How it was run: (§1)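 Hep G2 cells held 2 days in lipoprotein-depleted FBS to stimulate sterol synthesis, then given inhibitor in serum-free medium for 2 h. 15 μCi [5-3H]mevalonate (0.2 mCi/mmol) added for 1 h. Cells washed and saponified, and radioactivity counted by scintillation.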
# HepG2 [2] = experiment: Concentration required to inhibit cholesterol synthesis in Hep G2 cells relative to control (IC50 of L-694,599); type: functional, Homo sapiens; how it was run: as §1
# Squalene synthase = target: T1, Squalene synthase (Rattus norvegicus, UniProt Q02769); experiment: Tested for inhibition against squalene synthase enzyme in rat liver
# T1 sequence (Q02769 whole entry): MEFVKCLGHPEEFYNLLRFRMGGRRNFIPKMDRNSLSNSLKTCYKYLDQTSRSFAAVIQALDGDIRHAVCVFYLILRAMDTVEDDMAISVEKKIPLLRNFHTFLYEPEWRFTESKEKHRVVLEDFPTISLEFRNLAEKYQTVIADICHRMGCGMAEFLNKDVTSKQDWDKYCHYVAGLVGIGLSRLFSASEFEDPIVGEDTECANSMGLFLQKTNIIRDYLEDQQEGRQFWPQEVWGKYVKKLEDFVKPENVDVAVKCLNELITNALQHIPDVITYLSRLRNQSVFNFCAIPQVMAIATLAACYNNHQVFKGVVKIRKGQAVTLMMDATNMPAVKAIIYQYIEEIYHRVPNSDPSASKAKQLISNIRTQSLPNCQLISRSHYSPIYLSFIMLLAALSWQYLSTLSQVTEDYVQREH
# [3] = target: T2, Squalene synthase (Rattus norvegicus) (UniProt Q02769); experiment: Concentration required to inhibit rat liver squalene synthase enzyme relative to control (L-694,599)
# T2 sequence (whole entry): T1 sequence (Q02769 whole entry)
# How it was run: (§2)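 Enzyme from rat liver. […] Inhibitors added in DMSO (0.3% final) as 3-fold serial dilutions, usually up to 30 ng/mL (about 40 nM). IC50 read from % inhibition vs log concentration.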
# [4] = target: T3, Squalene synthase (Mus musculus) (UniProt P53798); experiment: Tested for the effective dose required for the incorporation of [5-3H]-mevalonolactone into cholesterol by in vivo mouse assay by peroral administration; type: functional, organism-based
# T3 sequence (whole entry): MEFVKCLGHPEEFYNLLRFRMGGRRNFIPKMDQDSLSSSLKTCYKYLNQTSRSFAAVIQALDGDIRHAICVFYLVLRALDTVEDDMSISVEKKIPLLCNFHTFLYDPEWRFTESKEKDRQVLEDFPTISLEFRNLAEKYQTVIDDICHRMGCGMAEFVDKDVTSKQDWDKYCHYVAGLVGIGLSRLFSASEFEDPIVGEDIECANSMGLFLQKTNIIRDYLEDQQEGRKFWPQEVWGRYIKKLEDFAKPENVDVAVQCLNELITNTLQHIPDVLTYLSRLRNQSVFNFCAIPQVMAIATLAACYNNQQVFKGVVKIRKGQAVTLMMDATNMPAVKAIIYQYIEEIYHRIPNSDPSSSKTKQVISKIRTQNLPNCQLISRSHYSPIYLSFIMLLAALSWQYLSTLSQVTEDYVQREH
# How it was run: (§3)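 Female Swiss Webster mice (~25 g), six per group, dosed po by gavage with inhibitor suspended in 5% emulphor. 30 min later, 0.5 μCi/mouse [5-3H]mevalonolactone in saline given sc. Livers removed 30 min after that and saponified in KOH/EtOH overnight at 55 °C, then petroleum-ether extracted. Nonsaponifiable dpm counted. Compounds first tested at a single dose (typically 12 or 24 mg/kg).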
# Mus musculus [5] = experiment: Ability to inhibit the incorporation of [5-3H]-mevalonolactone into cholesterol by in vivo mouse assay by peroral administration at a dose of 24 mg/kg; type: functional; details: route oral; how it was run: as §3
# [6] = target: T2, Squalene synthase (Rattus norvegicus); experiment: concentration required to inhibit rat liver squalene synthase enzyme relative to control (L-694,599); how it was run: as §2
# Mus musculus [7] = experiment: Tested for its ability to inhibit the incorporation of [5-3H]-mevalonolactone into cholesterol by in vivo mouse assay by peroral administration at a dose of 40 mg/kg; type: functional; details: route oral; how it was run: as §3
SMILES,pIC50 (HepG2 [1]),pIC50 (Squalene synthase),Relative activity [3],ED50 [4] [mg/kg],Relative activity [6],Relative activity (HepG2 [2]),inhibition in vivo at 24 mg/kg (Mus musculus [5]) [%],inhibition in vivo at 40 mg/kg (Mus musculus [7]) [%]
C=C(CCC12OC(C(=O)O)C(O)(C(=O)O)C(C(=O)O)(O1)[C@H](OC(=O)CC[C@@H](C)C[C@@H](C)CC)[C@H]2O)[C@@H](OC(C)=O)[C@H](C)Cc1ccccc1 (stereo not given in full),5.12,9.72,0.74,,,0.8,,
C=C(CCC12OC(C(=O)O)C(O)(C(=O)O)C(C(=O)O)(O1)[C@H](O)[C@H]2O)[C@@H](OC(C)=O)[C@H](C)Cc1ccccc1 (stereo not given in full),,,,> 24,,,34,
C=C(CCC12OC(C(=O)O)C(O)(C(=O)O)C(C(=O)O)(O1)[C@H](OC(=O)/C=C/[C@@H](C)C[C@@H](C)CC)[C@H]2O)[C@@H](OC(=O)CC)[C@H](C)Cc1ccccc1 (stereo not given in full),,9.38,,,0.69,,-4,
C=C(CCC12OC(C(=O)O)C(OCCCCCCCCOc3ccccc3)(C(=O)O)C(C(=O)O)(O1)[C@H](O)[C@H]2O)[C@@H](OC(C)=O)[C@H](C)Cc1ccccc1 (stereo not given in full),,9.09,,,0.16,,,
C=C(CCC12OC(C(=O)O)C(OCCCCCCCCCCCCCC)(C(=O)O)C(C(=O)O)(O1)[C@H](O)[C@H]2O)[C@@H](OC(C)=O)[C@H](C)Cc1ccccc1 (stereo not given in full),,9.12,,,0.17,,,
C=C(CCC12OC(C(=O)O)C(O)(C(=O)O)C(C(=O)O)(O1)[C@H](OCCCCCCCCOc1ccccc1)[C@H]2O)[C@@H](OC(C)=O)[C@H](C)Cc1ccccc1 (stereo not given in full),,9.80,,,0.81,,,4
C=C(CCC12OC(C(=O)O)C(O)(C(=O)O)C(C(=O)O)(O1)[C@H](OC(=O)CCCCCCCCCCOc1ccccc1)[C@H]2O)[C@@H](OC(C)=O)[C@H](C)Cc1ccccc1 (stereo not given in full),5.70,9.89,1.08,,,3.4,11,
C=C(CCC12OC(C(=O)O)C(O)(C(=O)O)C(C(=O)O)(O1)[C@H](OC(=O)NCCCCCCCCCCCOc1ccccc1)[C@H]2O)[C@@H](OC(C)=O)[C@H](C)Cc1ccccc1 (stereo not given in full),5.89,10.15,,,1.71,0.64,56,
C=C(CCC12OC(C(=O)O)C(O)(C(=O)O)C(C(=O)O)(O1)[C@H](OC(=O)CCCC)[C@H]2O)[C@@H](OC(C)=O)[C@H](C)Cc1ccccc1 (stereo not given in full),,,,> 24,,,40,
C=C(CCC12OC(C(=O)O)C(O)(C(=O)O)C(C(=O)O)(O1)[C@H](OC(=O)SC(C)C)[C@H]2O)[C@@H](OC(C)=O)[C@H](C)Cc1ccccc1 (stereo not given in full),,8.47,,14,0.06,,,
C=C(CCC12OC(C(=O)O)C(OCCCCCCCCOc3ccccc3)(C(=O)O)C(C(=O)O)(O1)[C@H](OCCCCCCCCOc1ccccc1)[C@H]2O)[C@@H](OC(C)=O)[C@H](C)Cc1ccccc1 (stereo not given in full),,8.09,,,0.02,,,

# The remaining compounds from weak to strong by pIC50 (Squalene synthase), led by results:
pIC50 (HepG2 [1]),pIC50 (Squalene synthase),Relative activity [3],ED50 [4] [mg/kg],Relative activity [6],SMILES,Relative activity (HepG2 [2]),inhibition in vivo at 24 mg/kg (Mus musculus [5]) [%],inhibition in vivo at 40 mg/kg (Mus musculus [7]) [%]
,7.77,,,0.02,C=C(CCC12OC(C(=O)O)C(OCCCCCCCCCCCC)(C(=O)O)C(C(=O)O)(O1)[C@H](OCCCCCCCCCCCC)[C@H]2O)[C@@H](OC(C)=O)[C@H](C)Cc1ccccc1 (stereo not given in full),,,
,8.01,0.027,,,C=C(CCC12OC(C(=O)O)C(O)(C(=O)O)C(C(=O)O)(O1)[C@H](OC(=O)CCC)[C@H]2O)[C@@H](OC(=O)CCC)[C@H](C)Cc1ccccc1 (stereo not given in full),,1,
,8.96,,,0.11,C=C(CCC12OC(C(=O)O)C(OCCCCCCCCCCCOc3ccccc3)(C(=O)O)C(C(=O)O)(O1)[C@H](O)[C@H]2O)[C@@H](OC(C)=O)[C@H](C)Cc1ccccc1 (stereo not given in full),,,
,9.10,0.46,> 24,,C=C(CCC12OC(C(=O)O)C(O)(C(=O)O)C(C(=O)O)(O1)[C@H](OC(=O)NCC13CC4CC(CC(C4)C1)C3)[C@H]2O)[C@@H](OC(C)=O)[C@H](C)Cc1ccccc1 (stereo not given in full),,-5,
4.85,9.10,,,0.15,C=C(CCC12OC(C(=O)O)C(O)(C(=O)O)C(C(=O)O)(O1)[C@H](OCCCCCCCCCCCCCCCC)[C@H]2O)[C@@H](OC(C)=O)[C@H](C)Cc1ccccc1 (stereo not given in full),0.49,,
5.60,9.28,0.27,,,C=C(CCC12OC(C(=O)O)C(O)(C(=O)O)C(C(=O)O)(O1)[C@H](OC(=O)CCCCCCCCCCCCCCC)[C@H]2O)[C@@H](OC(C)=O)[C@H](C)Cc1ccccc1 (stereo not given in full),2.2,,
5.10,9.42,0.45,,,C=C(CCC12OC(C(=O)O)C(O)(C(=O)O)C(C(=O)O)(O1)[C@H](OC(=O)CCCCCCCCCCc1ccccc1)[C@H]2O)[C@@H](OC(C)=O)[C@H](C)Cc1ccccc1 (stereo not given in full),1.37,11,
,9.43,1.38,,,CC(=O)OC(CCCC12OC(C(=O)O)C(O)(C(=O)O)C(C(=O)O)(O1)[C@H](OC(=O)CC/C=C/C(C)CCCc1ccccc1)[C@H]2O)C(C)Cc1ccccc1 (stereo not given in full),,,20
,9.55,0.5,,,C=C(CCC12OC(C(=O)O)C(O)(C(=O)O)C(C(=O)O)(O1)[C@H](OC(=O)NCCCCCCCCCCCCCC)[C@H]2O)[C@@H](OC(C)=O)[C@H](C)Cc1ccccc1 (stereo not given in full),,12,
,9.59,0.77,,,C=C(CCC12OC(C(=O)O)C(O)(C(=O)O)C(C(=O)O)(O1)[C@H](OC(=O)OCCC[C@@H](C)C[C@@H](C)CC)[C@H]2O)[C@@H](OC(C)=O)[C@H](C)Cc1ccccc1 (stereo not given in full),,-4,
,9.62,,,1.67,C=C(CCC12OC(C(=O)O)C(O)(C(=O)O)C(C(=O)O)(O1)[C@H](OC(=O)/C=C/[C@@H](C)C[C@@H](C)CC)[C@H]2O)C[C@H](C)Cc1ccccc1 (stereo not given in full),,,
6.05,9.70,1.1,,,C=C(CCC12OC(C(=O)O)C(O)(C(=O)O)C(C(=O)O)(O1)[C@H](OC(=O)CCCCCCCCCCCCC)[C@H]2O)[C@@H](OC(C)=O)[C@H](C)Cc1ccccc1 (stereo not given in full),6.11,,
5.06,9.77,1.29,,,C=C(CCC12OC(C(=O)O)C(O)(C(=O)O)C(C(=O)O)(O1)[C@H](OC(=O)NCCCCCCCCCCCC)[C@H]2O)[C@@H](OC(C)=O)[C@H](C)Cc1ccccc1 (stereo not given in full),1.02,0,
,9.85,1,,,CC(/C=C/CCC(=O)O[C@@H]1[C@@H](O)C2(CCCCC(C)Cc3ccccc3)OC(C(=O)O)C(O)(C(=O)O)C1(C(=O)O)O2)CCCc1ccccc1 (stereo not given in full),,8,

# Reference: ChEMBL document CHEMBL1127414 (J Med Chem, 1994)
